In test [1] the test system is Human immunodeficiency virus 1. The test can be described thus: Antiviral activity against HIV-1 M2 harboring protease L10I, I13V, M46I, I50V, L63P, L76V mutant infected in human MT4 cells assessed as inhibition of viral replication after 3 days by GFP reporter gene assay. Particulars: Human immunodeficiency virus 1, M2, MT4, 72 h. It counts as functional, organism-based. The method, boiled down: (§1)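 Cell-based replication assay in MT4 cells carrying an LTR-GFP readout (HIV tat drives GFP). Serial compound concentrations were mixed with cells at 150 000 cells/mL and 200 CCID50 of virus, incubated 3 days at 37 °C, 5% CO2. Percent inhibition per concentration gave dose-response curves for EC50/pEC50. Run in quadruplicate. Mock-infected parallel cultures at the same concentrations gave CC50.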
Background: A reporter such as luciferase makes a cellular process visible.

Test [2] relates to Human immunodeficiency virus 1. Briefly: Antiviral activity against HIV-1 M1 harboring protease L10I, M46I, I64V, I84V, L90M, I93L mutant infected in human MT4 cells assessed as inhibition of viral replication after 3 days by GFP reporter gene assay. The class given is functional, organism-based. Conditions: Human immunodeficiency virus 1, M1, MT4, 72 h. The method, boiled down:
as §1

Test [3] relates to Human immunodeficiency virus 1. Briefly: Antiviral activity against wild type HIV-1 3B infected in human MT4 cells assessed as inhibition of viral replication after 3 days by GFP reporter gene assay in presence of human serum. It counts as functional, organism-based. Conditions: Human immunodeficiency virus 1, 3B, MT4, 72 h.
In test [4] the test system is Human immunodeficiency virus 1. Briefly: Antiviral activity against wild type HIV-1 3B infected in human MT4 cells assessed as inhibition of viral replication after 3 days by GFP reporter gene assay. The class given is functional, organism-based. Particulars: Human immunodeficiency virus 1, 3B, MT4, 72 h. The method, boiled down:
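MT4 cells (150 000 cells/mL) were infected with wild-type HIV-1/LAI at 200 CCID50 across a compound concentration range. Plates were incubated 3 days at 37 °C and 5% CO2. Replication was read as GFP driven by HIV-tat binding LTR sequences. EC50 was taken from dose-response curves of percent inhibition, in quadruplicate. Mock-infected parallel cultures gave CC50 from reduced GFP.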

Test [5] relates to Human immunodeficiency virus 1. Briefly: Ratio of EC50 for HIV-1 M3 harboring protease L10I, K20R, M36I, G48V, I62V, A71V, V82A, I93L mutant to EC50 for wild type HIV-1 3B. The class given is functional.
In test [6] the test system is Human immunodeficiency virus 1. Briefly: Ratio of EC50 for HIV-1 M1 harboring protease L10I, M46I, I64V, I84V, L90M, I93L mutant to EC50 for wild type HIV-1 3B. The class given is functional.
Test [7] deals with Human immunodeficiency virus 1. Briefly: Antiviral activity against HIV-1 M3 harboring protease L10I, K20R, M36I, G48V, I62V, A71V, V82A, I93L mutant infected in human MT4 cells assessed as inhibition of viral replication after 3 days by GFP reporter gene assay. The class given is functional, organism-based. Conditions: Human immunodeficiency virus 1, M3, MT4, 72 h. The method, boiled down:
as §1

For test [8], the system named is Human immunodeficiency virus 1. The test can be described thus: Ratio of EC50 for HIV-1 M2 harboring protease L10I, I13V, M46I, I50V, L63P, L76V mutant to EC50 for wild type HIV-1 3B. It counts as functional.

The results in this text go back to ChEMBL document CHEMBL3425439, “Disubstituted Bis-THF Moieties as New P2 Ligands in Nonpeptidal HIV-1 Protease Inhibitors (II)” (J Med Chem, 2015).

What is called EC50 is the concentration giving half of the maximal effect. For the compound `CNc1nc2ccc(S(=O)(=O)N(CC(C)C)C[C@@H](O)[C@H](Cc3ccccc3)NC(=O)O[C@H]3CO[C@H]4OC[C@H](F)[C@H]43)cc2o1`, the EC50 in test [1] came to 2.8 nM; in test [2] it was 0.8 nM; in test [3], 8.4 nM; in test [4], 0.7 nM; in test [7] it was 0.7 nM. Moreover, the entries for the “Ratio EC50” value in test [5], in test [6] and in test [8] were 0.9, 1.2 and 4.1, respectively.

`CC(C)CN(C[C@@H](O)[C@H](Cc1ccccc1)NC(=O)O[C@H]1CO[C@H]2OC[C@H](OCC(=O)NCc3ccccc3)[C@H]21)S(=O)(=O)c1ccc(N)cc1`: the EC50 in test [1] turned out to be 35.2 nM; in test [2], 10.8 nM; in test [3], 93.5 nM; in test [4] it was 16 nM; in test [7], 9.3 nM. For the same compound, the “Ratio EC50” value is 0.6 in test [5], 0.7 in test [6] and 2.2 in test [8].

With `CNC(=O)CO[C@H]1CO[C@@H]2OC[C@H](OC(=O)N[C@@H](Cc3ccccc3)[C@H](O)CN(CC(C)C)S(=O)(=O)c3ccc4nc(NC)oc4c3)[C@@H]21`, the EC50 was found to be 204 nM in test [1]; 151 nM in test [2]; 376 nM in test [3]; 460 nM in test [4]; 68.5 nM in test [7]. The “Ratio EC50” value was 0.1 in test [5], 0.3 in test [6] and 0.4 in test [8].

As to `CC(C)CN(C[C@@H](O)[C@H](Cc1ccccc1)NC(=O)O[C@H]1CO[C@H]2OC[C@H](NC(=O)OCc3ccccc3)[C@H]21)S(=O)(=O)c1ccc(N)cc1`, the EC50 is 82.5 nM in test [1]; 5.7 nM in test [2]; 35.2 nM in test [3]; 5 nM in test [4]; 1.8 nM in test [7]. Further, the entries for the “Ratio EC50” value in test [5], in test [6] and in test [8] were 0.4, 1.1 and 16, respectively.

For `CNc1nc2ccc(S(=O)(=O)N(CC(C)C)C[C@@H](O)[C@H](Cc3ccccc3)NC(=O)O[C@H]3CO[C@H]4OC[C@H](OCC(=O)N(C)C)[C@H]43)cc2o1`, the EC50 is 83.8 nM in test [1]; 102 nM in test [2]; 243 nM in test [3]; 249 nM in test [4]; 50.4 nM in test [7]. In addition, the “Ratio EC50” value in test [5] is given as 0.2; in test [6] it was 0.4; in test [8], 0.3.

As to `C=C(F)CO[C@H]1CO[C@@H]2OC[C@H](OC(=O)N[C@@H](Cc3ccccc3)[C@H](O)CN(CC(C)C)S(=O)(=O)c3ccc4nc(NC)oc4c3)[C@@H]21`, the EC50 in test [1] is 2.3 nM; in test [2], 0.8 nM; in test [3] it was 2.2 nM; in test [4], 0.4 nM; in test [7], 0.5 nM. Moreover, the “Ratio EC50” value in test [5] was determined as 1.4; in test [6] it was 1.2; in test [8] it was 6.1.

With `CNc1nc2ccc(S(=O)(=O)N(CC(C)C)C[C@@H](O)[C@H](Cc3ccccc3)NC(=O)O[C@H]3CO[C@H]4OC[C@H](NC(=O)OCc5ccccc5)[C@H]43)cc2o1`, the EC50 in test [1] was found to be 7.5 nM; in test [2], 2.4 nM; in test [3], 16.6 nM; in test [4], 3.8 nM; in test [7], 1 nM. For the same compound, the “Ratio EC50” value in test [5] is 0.3; in test [6] it was 0.6; in test [8] it was 2.

In the case of `COc1ccc(S(=O)(=O)N(CC(C)C)C[C@@H](O)[C@H](Cc2ccccc2)NC(=O)O[C@H]2CO[C@H]3OC[C@H](OCC(=O)NCc4ccccc4)[C@H]32)cc1`, the EC50 came to 4.4 nM in test [1]; 3.3 nM in test [2]; 4.6 nM in test [3]; 0.6 nM in test [4]; 1 nM in test [7]. The “Ratio EC50” value was 1.7 in test [5], 5.6 in test [6] and 7.5 in test [8].

On to `CC(C)CN(C[C@@H](O)[C@H](Cc1ccccc1)NC(=O)O[C@H]1CO[C@H]2OC[C@H](Cl)[C@H]21)S(=O)(=O)c1ccc(N)cc1`, for which the EC50 amounted to 31.6 nM in test [1]; 2.8 nM in test [2]; 4.6 nM in test [3]; 0.4 nM in test [4]; 1.5 nM in test [7]. The “Ratio EC50” value is on record as 4 in test [5], 7.5 in test [6] and 85 in test [8].

`CNC(=O)CO[C@H]1CO[C@@H]2OC[C@H](OC(=O)N[C@@H](Cc3ccccc3)[C@H](O)CN(CC(C)C)S(=O)(=O)c3ccc(OC)cc3)[C@@H]21`: the EC50 in test [1] was 15.7 nM; in test [2], 14.3 nM; in test [3], 16.1 nM; in test [4], 6.9 nM; in test [7], 8.3 nM. The entries for the “Ratio EC50” value in test [5], in test [6] and in test [8] were 1.2, 2.1 and 2.3, respectively.

`CC(C)CN(C[C@@H](O)[C@H](Cc1ccccc1)NC(=O)O[C@H]1CO[C@H]2OC[C@H](OC(=O)NCc3ccccc3)[C@H]21)S(=O)(=O)c1ccc(N)cc1`: the EC50 in test [1] turned out to be 124 nM; in test [2] it was 15.5 nM; in test [3], 30.4 nM; in test [4], 5.8 nM; in test [7], 5.2 nM. The “Ratio EC50” value is recorded as 0.9 in test [5], 3.2 in test [6] and 22 in test [8].

For `CNc1nc2ccc(S(=O)(=O)N(CC(C)C)C[C@@H](O)[C@H](Cc3ccccc3)NC(=O)O[C@H]3CO[C@H]4OC[C@H](Cl)[C@H]43)cc2o1`, the EC50 in test [1] is 2.1 nM; in test [2], 0.7 nM; in test [3], 4.2 nM; in test [4], 0.5 nM; in test [7], 0.7 nM. Besides, the “Ratio EC50” value in test [5] turned out to be 1.6; in test [6], 1.6; in test [8] it was 4.6.

With `CNc1nc2ccc(S(=O)(=O)N(CC(C)C)C[C@@H](O)[C@H](Cc3ccccc3)NC(=O)O[C@H]3CO[C@H]4OC[C@H](OCCC(F)(F)F)[C@H]43)cc2o1`, the EC50 in test [1] came out at 2.8 nM; in test [2], 0.9 nM; in test [3], 8.2 nM; in test [4] it was 0.5 nM; in test [7], 0.8 nM. Moreover, the “Ratio EC50” value in test [5] worked out at 1.6; in test [6], 1.9; in test [8], 5.9.

For the compound `CNc1nc2ccc(S(=O)(=O)N(CC(C)C)C[C@@H](O)[C@H](Cc3ccccc3)NC(=O)O[C@H]3CO[C@H]4OC[C@H](OCC(=O)NCc5ccccc5)[C@H]43)cc2o1`, the EC50 in test [1] was 15.1 nM; in test [2] it was 13.4 nM; in test [3] it was 102 nM; in test [4], 25 nM; in test [7], 6.4 nM. The “Ratio EC50” value was 0.3 in test [5], 0.5 in test [6] and 0.6 in test [8].

For the compound `CNc1nc2ccc(S(=O)(=O)N(CC(C)C)C[C@@H](O)[C@H](Cc3ccccc3)NC(=O)O[C@H]3CO[C@H]4OC[C@H](OC(=O)NCc5ccccc5)[C@H]43)cc2o1`, the EC50 in test [1] was 13.9 nM; in test [2], 7.2 nM; in test [3], 26.7 nM; in test [4], 5.8 nM; in test [7], 4 nM. For the same compound, the “Ratio EC50” value in test [5] is on record as 0.7; in test [6], 1.2; in test [8] it was 2.4.

Turning to `COc1ccc(S(=O)(=O)N(CC(C)C)C[C@@H](O)[C@H](Cc2ccccc2)NC(=O)O[C@H]2CO[C@H]3OC[C@H](OCC(=O)N(C)C)[C@H]32)cc1`, the EC50 in test [1] was determined as 11.5 nM; in test [2], 7 nM; in test [3] it was 7 nM; in test [4] it was 3.8 nM; in test [7] it was 2.9 nM. Besides, the “Ratio EC50” value was determined as 0.8 in test [5], 1.8 in test [6] and 3 in test [8].

For `COc1ccc(S(=O)(=O)N(CC(C)C)C[C@@H](O)[C@H](Cc2ccccc2)NC(=O)O[C@H]2CO[C@H]3OC[C@H](O)[C@H]32)cc1`, the EC50 came out at 6.7 nM in test [1]; 6.9 nM in test [2]; 12.4 nM in test [3]; 6.5 nM in test [4]; 1.6 nM in test [7]. The “Ratio EC50” value in test [5] amounted to 0.2; in test [6], 1.1; in test [8] it was 1.
